{"data": "Assay results pooled from the literature", "target": "Serine/threonine-protein kinase Nek2 (NEK2, Homo sapiens, UniProt P51955)", "note": "Compare with care: the assays were run in different laboratories."}
{"Compound": "Cn1c2c(c3ccc(Cl)c(Cl)c31)C(C#N)C(C)(C)NC2=O (stereo not shown)", "observed": "thermal stability", "method": "DSF", "tested at": "10 µM", "endpoint": "ΔTm", "value": "-0.9 °C"}
{"Compound": "CC(C)(C)c1nc(-c2cccc(NS(=O)(=O)c3c(F)cccc3F)c2F)c(-c2ccnc(N)n2)s1", "observed": "enzyme activity", "action": "inhibitor", "method": "radiometric", "tested at": "1 µM", "endpoint": "remaining activity", "value": "83%"}
{"Compound": "O=C(Nc1cnn(-c2csc(C(=O)NC3COC3)c2)c1)Nc1c(F)cccc1Cl", "observed": "enzyme activity", "action": "inhibitor", "tested at": "5 µM", "endpoint": "remaining activity", "value": "96.2%"}
{"Compound": "CN1CC(Oc2cnc(C#N)cc2-c2ccn3nc(NC(=O)C4CC4)cc3c2)C1", "observed": "enzyme activity", "action": "inhibitor", "tested at": "1 µM", "endpoint": "inhibition", "value": "5%"}
{"Compound": "CN(C)C1CCN(CC#Cc2nn(C3CCCC3)c3nc(NCc4ccccc4)ncc23)C1 (stereo not shown)", "observed": "enzyme activity", "action": "inhibitor", "method": "FRET", "tested at": "1 µM", "endpoint": "inhibition", "value": "4%"}
{"Compound": "Cc1ccc(NC(=O)c2ccc(C)c(C(F)(F)F)c2)cc1C#Cc1nn(C2CCC(O)CC2)c2ncnc(N)c12 (stereo not shown)", "observed": "cell-free assay", "tested at": "10 µM", "endpoint": "remaining signal", "value": "117%"}
{"Compound": "O=C(NS(=O)(=O)c1ccc(NCC2CCOCC2)c([N+](=O)[O-])c1)c1ccc(N2CCN(Cc3ccc(C(F)(F)F)cc3-c3ccc(Cl)cc3)CC2)cc1Oc1cnc2[nH]ccc2c1", "observed": "cell-free assay", "method": "competition with immobilised ligand", "tested at": "1 µM", "endpoint": "remaining binding", "value": "100%"}
{"Compound": "Oc1cccc(-c2nc(N3CCOCC3)c3oc4ncccc4c3n2)c1", "observed": "enzyme activity", "action": "inhibitor", "tested at": "10 µM", "endpoint": "remaining activity", "value": "86%"}
{"Compound": "N#CC1(c2ccccn2)CCN(Cc2cc(C(=O)N3CCCC3)c(=O)n3ccccc23)CC1", "observed": "cell-free assay", "method": "competition with immobilised ligand", "tested at": "1 µM", "endpoint": "remaining binding", "value": "95%"}
{"Compound": "CNC(=O)c1cc(Oc2ccc(NC(=O)Nc3ccc(Cl)c(C(F)(F)F)c3)cc2)ccn1", "observed": "enzyme activity", "action": "inhibitor", "tested at": "10 µM", "endpoint": "inhibition", "value": "-16%"}
{"Compound": "CN(c1ncccc1CNc1nc(Nc2ccc3c(c2)CC(=O)N3)ncc1C(F)(F)F)S(C)(=O)=O", "observed": "enzyme activity", "action": "inhibitor", "tested at": "1 µM", "endpoint": "inhibition", "value": "4.1%"}
{"Compound": "CN(c1ccnc(CNc2nc(Nc3ccc4c(c3)CC(=O)N4)ncc2C(F)(F)F)n1)S(C)(=O)=O", "observed": "cell-free assay", "method": "competition with immobilised ligand", "tested at": "1 µM", "endpoint": "remaining binding", "value": "83%"}
{"Compound": "Nc1nc(NC2CCCCC2)sc1C(=O)c1ccccc1", "observed": "enzyme activity", "action": "inhibitor", "tested at": "10 µM", "endpoint": "remaining activity", "value": "93%"}
{"Compound": "CCN1CCC2(CC1)NC(=O)c1c(c3ccc(Cl)c(Cl)c3n1C)C2C#N (racemic)", "observed": "thermal stability", "method": "DSF", "tested at": "10 µM", "endpoint": "ΔTm", "value": "0 °C"}
{"Compound": "N#CCCc1ccc2c(c1)-c1[nH]c3ccc([N+](=O)[O-])cc3c1CC(=O)N2", "observed": "cell-free assay", "tested at": "0.5 µM", "endpoint": "remaining signal", "value": "92.7%"}
{"Compound": "Cc1ccc(Nc2nccc(N(C)c3ccc4c(C)n(C)nc4c3)n2)cc1S(N)(=O)=O", "observed": "enzyme activity", "action": "inhibitor", "tested at": "0.3 µM", "endpoint": "inhibition", "value": "2%"}
{"Compound": "CNC(=O)c1ccc(Nc2ncc(C(F)(F)F)c(NCc3nccnc3N(C)S(C)(=O)=O)n2)cc1", "observed": "cell-free assay", "method": "competition with immobilised ligand", "tested at": "0.1 µM", "endpoint": "remaining binding", "value": "75%"}
{"Compound": "COc1cc(Nc2cnc(C#N)c(O[C@H](C)CN(C)C)n2)ncc1-c1cnn(C)c1", "observed": "enzyme activity", "action": "inhibitor", "method": "radiometric", "tested at": "10 µM", "endpoint": "remaining activity", "value": "64%"}
{"Compound": "O=C1NC(=O)c2cc(Nc3ccc(F)cc3)c(Nc3ccc(F)cc3)cc21", "observed": "cell-free assay", "tested at": "0.5 µM", "endpoint": "remaining signal", "value": "96.3%"}
